ChEMBL document CHEMBL4831540, “Discovery of Aficamten (CK-274), a Next-Generation Cardiac Myosin Inhibitor for the Treatment of Hypertrophic Cardiomyopathy” (J Med Chem, 2021)

What was measured:
[1] = system: Rattus norvegicus; test: Anti-hypertrophic cardiomyopathy in Sprague-Dawley rat assessed as reduction in fractional shortening at 4 mg/kg, po measured upto 24 hrs by echocardiography relative to control; assay type: functional; set-up: scale not given: the % may be the effect or the level left; details: time hrs <=24
In short: (§1)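 Normal Sprague–Dawley rats were given single oral doses of 0.5–4 mg/kg. Left ventricular dimensions and fractional shortening were measured by echocardiography at selected time points over 24 h, relative to vehicle treatment.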

[2] = system: Rattus norvegicus; test: Anti-hypertrophic cardiomyopathy in po dosed Sprague-Dawley rat assessed as reduction in fractional shortening measured upto 24 hrs by echocardiography; assay type: functional, organism-based; in short: as §1
[3] = Ratio of IC50 to IC10 for anti-hypertrophic cardiomyopathy in po dosed Sprague-Dawley rat assessed as reduction in fractional shortening measured upto 24 hrs by echocardiography; assay type: functional; details: time hrs <=24
In short: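 Sprague–Dawley rats received single oral doses from 0.5 to 4 mg/kg. LV dimensions and fractional shortening were read by echocardiography at set times over 24 h, with blood drawn at each reading for compound level. Concentrations giving 50% and 10% FS reduction were derived, and their IC50/IC10 ratio was calculated.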

[4] = molecular target: CYP3A4 (Homo sapiens, UniProt P08684); test: Induction of CYP3A4 in human hepatocytes assessed as mRNA expression incubated for 3 days by RT-RTPCR analysis; assay type: ADME, cell-based, Hepatocyte
In short: (§2)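 Cryopreserved plateable human primary hepatocytes from three separate donors were tested at concentrations up to 50 μM. The end point was CYP mRNA level, with induction judged against predetermined cutoff values (2-fold).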

[5] = molecular target: T1, Cytochrome P450 2B6 (Homo sapiens, UniProt P20813); test: Induction of CYP2B6 in human hepatocytes assessed as mRNA expression incubated for 3 days by RT-RTPCR analysis; assay type: ADME, cell-based; details: hepatocyte; in short: as §2
T1 sequence (P20813 whole entry): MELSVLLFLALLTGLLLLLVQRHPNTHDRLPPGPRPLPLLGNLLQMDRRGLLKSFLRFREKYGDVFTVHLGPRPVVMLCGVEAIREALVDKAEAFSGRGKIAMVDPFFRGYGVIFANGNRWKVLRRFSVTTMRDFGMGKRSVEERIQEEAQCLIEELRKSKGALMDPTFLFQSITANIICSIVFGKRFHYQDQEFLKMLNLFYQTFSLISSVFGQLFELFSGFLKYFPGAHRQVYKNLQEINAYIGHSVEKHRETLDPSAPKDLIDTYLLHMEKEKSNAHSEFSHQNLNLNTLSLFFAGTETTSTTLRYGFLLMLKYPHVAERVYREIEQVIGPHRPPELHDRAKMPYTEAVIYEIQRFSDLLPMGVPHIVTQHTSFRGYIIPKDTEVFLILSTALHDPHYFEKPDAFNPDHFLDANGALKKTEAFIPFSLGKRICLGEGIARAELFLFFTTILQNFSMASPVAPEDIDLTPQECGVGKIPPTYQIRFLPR

[6] = Half life in human; assay type: ADME

Sequence of CYP3A4 (P08684 whole entry): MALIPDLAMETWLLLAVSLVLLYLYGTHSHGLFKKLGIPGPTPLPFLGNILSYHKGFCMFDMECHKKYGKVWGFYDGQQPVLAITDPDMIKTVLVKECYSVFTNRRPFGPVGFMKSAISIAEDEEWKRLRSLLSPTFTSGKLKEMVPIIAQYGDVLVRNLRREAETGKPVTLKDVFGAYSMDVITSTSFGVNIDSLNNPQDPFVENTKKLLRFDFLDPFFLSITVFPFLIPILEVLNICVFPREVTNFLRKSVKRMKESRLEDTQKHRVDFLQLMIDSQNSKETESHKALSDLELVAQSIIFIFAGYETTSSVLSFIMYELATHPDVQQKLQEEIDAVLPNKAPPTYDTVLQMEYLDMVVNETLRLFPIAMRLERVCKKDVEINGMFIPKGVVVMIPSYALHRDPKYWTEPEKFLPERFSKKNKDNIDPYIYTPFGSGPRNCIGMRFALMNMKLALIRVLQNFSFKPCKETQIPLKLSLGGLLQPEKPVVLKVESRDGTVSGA

EC50 at 3 days [4]: 2200 nM
EC50 [5]: 5100 nM
half-life [6]: 216 h
SMILES: CC(C)n1c(=O)cc(N[C@@H](C)c2ccccc2)[nH]c1=O [MAVACAMTEN]
Activity [1]: 80%
IC10 ([2]; Rattus norvegicus, Sprague-Dawley, 24 h): 600 nM
IC50 ([2]; time hrs <=24): 1700 nM
Ratio [3]: 2.8
